CHOP inhibitor = CHOP inhibition in unfolded protein response; CHO-K1 CHOP-promoter luciferase, tunicamycin-induced, 15-18 h; inhibition, % at 10 µM; actives 3.8% (n = 220,000);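 active means compounds that reduced the stress-induced luciferase reporter signal by more than about 70% of percent inhibition, limit read from the data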
ANO1 activ = activators or potentiators of mouse TMEM16A chloride channel; HEK293 TMEM16A/YFP-H148Q/I152L, iodide quench fluorescence; hits give low values; B-score at 10 µM; actives 0.3% (n = 340,000); AID 623877;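 active means fluorescence-ratio B-score plate-corrected deviation score at least 3 library SD below zero, with starting fluorescence score within 5 deviations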;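 further: channel opened by trigger with iodide after compound preincubation; score built on the fluorescence ratio of max minus min over baseline; more negative score means more quench and so TMEM16A activation or potentiation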
UPR XBP1 act = adaptive UPR (XBP1) activation; AID 463104; activation, % at 20 µM; CHO-XBP1 luciferase reporter, IRE1-XBP1 UPR activation, luminescence; percent of tunicamycin response, DMSO as zero; actives 0.33% (n = 330,000);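 active means versus positive control, 20 µM dose yields 30% or more activation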
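Material: CHO-XBP1 cells stably carrying IRE1-XBP1-driven luciferase reporter / Amount: 1000 cells per well / Compound: 20 µM, 1% DMSO / Times: 6 h treatment, 37 °C / Detection: luciferase luminescence / Measure: % activation of reporter signal versus tunicamycin and DMSO controls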
UPR CHOP act = apoptotic UPR (CHOP) activation; activation, % at 10 µM; AID 449763; CHO-CHOP luciferase reporter, luminescence; percent of tunicamycin response over DMSO baseline; actives 0.34% (n = 330,000);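 active means at 10 µM dose, activation of 40% or more, normalized to positive control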
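Dosing – one dose, 10 µM in 0.5% DMSO · System – CHO-CHOP cells, stable luciferase reporter of PERK-eIF2a-CHOP signalling · Input – 500 cells/well · Control set – tunicamycin 10 µg/mL final as positive, DMSO-only wells as negative · Timing – 6 h compound treatment, 37 °C · Measure – % activation vs tunicamycin · Technique – luminescence read with Steady-Glo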
TMEM16A inh = inhibitors of mouse TMEM16A calcium-activated chloride channel | Q8BHY3 | HEK293 TMEM16A/YFP iodide influx fluorescence, ionomycin | normalized B-score (activity score, 25-100; higher = stronger inhibition) at 10 µM | actives 1.2% (n = 310,000) | AID 588511;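 active means ratio plate-corrected score three or more library SD toward inhibition, starting fluorescence score within five deviations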;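 further: score derived from kinetic fluorescence span divided by baseline fluorescence per well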
Hep lipid drop = hepatic lipid droplet formation modulation; AML12 mouse hepatocytes, oleate lipid droplets, BODIPY imaging; inhibition, % at 6.5 µM; actives 0.4% (n = 240,000);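 active means lipid droplet intensity inhibited by at least 50%, with more than 500 cells counted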
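Assay system: AML12 mouse liver cells | Compound dosing: One dose, 6.5 µM compound | Read-out basis: Droplet intensity reduction, % inhibition | Measured by: Fluorescence imaging, 20x objective, two fields per well | Schedule: Overnight treatment with compound plus oleate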
Hits are given with their value; 0 = inactive; - = no result given. Hits are enriched below; roughly 4.2% of the tested compounds scored in any of these assays.

SMILES	CHOP inhibitor	ANO1 activ	UPR XBP1 act	UPR CHOP act	TMEM16A inh	Hep lipid drop
O=c1c2cc(Cl)ccc2[nH]c(=S)n1Cc1cccs1	97	0	0	0	0	0
Cc1ccc(S(=O)(=O)Nc2ccc3cc([N+](=O)[O-])ccc3c2[N+](=O)[O-])cc1	-	0	-	-	-	-
COc1ccc(OC)c(/C=C/C(=O)OCC(=O)NCc2cccs2)c1	-	0	0	0	-	-
CCOC(=O)C1=C(c2ccccc2)OC(N)=C(C#N)C1c1ccc(Cl)s1 (centres undefined)	78	0	0	0	0	-
CC1(C)OC2OC(C(=O)N/N=C/c3ccccc3F)C3OC(C)(C)OC3C2O1 (centres undefined)	0	0	0	0	0	0
CCOC(=O)c1cc2nc(Nc3ccc(OC)cc3)sc2s1	70	0	0	0	0	0
COc1ccc(NS(=O)(=O)c2ccc(NC(=O)c3ccc(CN4CCOCC4)cc3)cc2)cc1	0	0	0	0	0	0
c1ccc(Oc2nc3ccccc3n3cccc23)cc1	70	0	0	0	0	-
C=CCc1cc(/C=N\NC(=O)CSc2nnc(CCCc3ccc(OC)c(C)c3)o2)cc(OC)c1O	0	0	0	0	0	0
CC(OC(=O)c1cccc(S(=O)(=O)Nc2cccc(C(F)(F)F)c2)c1)C(=O)Nc1ccc2c(c1)OCCO2 (centres undefined)	0	0	0	0	100	0
Fc1ccc(Oc2cc(N3CCOCC3)nc(-c3ccccc3)n2)c(F)c1	87	0	0	0	0	0
CCc1ccc([C@@H]2CC=C(C(=O)O)[C@H](c3ccc(C)cc3)N2S(=O)(=O)c2ccc(C)cc2)cc1	-	-	0	0	-	-
COc1ccccc1OCC(O)CNCc1ccc2c(c1)OCO2 (centres undefined)	0	0	0	0	0	0
c1ccc(-c2csc3ncnc(N4CCc5ccccc5C4)c23)cc1	86	0	-	-	0	0
COc1ccc2[nH]c3c(NCCC4=CCCCC4)ncnc3c2c1	72	0	-	-	-	0
NC(=O)CC(NC(=O)Cc1ccc(Br)cc1)c1ccc(N2CCC(Cc3ccccc3)CC2)c([N+](=O)[O-])c1 (centres undefined)	96	0	0	0	0	0
Fc1ccc(Cn2ccc(-c3cnc(-c4ccccc4)s3)n2)cc1	80.0	0	0	0	100	0
OC[C@@H](O)[C@@H](O)[C@H](O)[C@H](O)CO	-	0	0	0	0	-
CCOc1ccc(-n2c(SCc3ccc([N+](=O)[O-])cc3)nnc2-c2ccc(OC)cc2)cc1	0	0	0	0	0	0
COc1ccccc1CNS(=O)(=O)c1c(C)nc2sccn2c1=O	-	0	0	0	0	0
O=C(CCN1C(=O)/C(=C\C=C\c2ccccc2)SC1=S)Nc1ccccc1C(=O)O	-	0	0	0	25	0
CCCCN(C(=O)CSc1cc(C)c2ccc(OC)cc2n1)c1c(N)n(Cc2ccccc2)c(=O)[nH]c1=O	0	0	0	0	0	0
CCCCCCn1c(=O)[nH]c2nc3cc(N)c(C)cc3nc2c1=O	101.2	0	-	-	-	0
CC(C)(C)NC(=O)NC(=O)COC(=O)c1ccc(OC(F)(F)F)cc1	81.0	0	0	0	0	0
CCCn1nc(NS(=O)(=O)c2cccc3nonc23)c2cc3cc(C)ccc3nc21	-	0	0	0	0	0
SMILES	CHOP inhibitor	ANO1 activ	UPR XBP1 act	UPR CHOP act	TMEM16A inh	Hep lipid drop
O=C(COc1ccc(S(=O)(=O)NC2CCCCC2)cc1)N1CCN(c2cccc(Cl)c2)CC1	79	0	0	0	0	0
COc1ccc(OC)c(-n2nnnc2SCC(=O)Nc2ccccc2N2CCOCC2)c1	0	0	0	0	0	0
Cc1ccc(C(=O)NC(=S)Nc2ccc(-c3cc4ccccc4oc3=O)cc2)c(C)c1	95	0	0	0	0	0
Cc1ccc2c(c1)N(CC(=O)NC(C)CCc1ccccc1)C(=O)c1cccnc1O2 (centres undefined)	-	0	0	0	0	0
CCOC(=O)Cn1c(S(=O)(=O)Cc2ccccc2Cl)nc(-c2ccccc2)c1-c1ccccc1	70.1	0	0	0	0	0
CC(C)(C)NC(=O)NC(=O)COC(=O)CNS(=O)(=O)/C=C/c1ccccc1	0	0	0	0	0	0
CC(=C/c1ccc(C(C)C)cc1)/C=N/NC(=O)CSc1ccccn1	92	0	0	0	0	0
CN(Cc1ccc(Cl)cc1Cl)C(=O)c1cccc(S(=O)(=O)NCc2ccccc2)c1	-	0	-	-	-	-

High-throughput results as filed in PubChem.
